Source: PubChem (several laboratories)
STAT3 inh = reduces IL-6 driven STAT3 reporter signal; inhibition, % at 5.5 µM; U3A cells, IL-6 STAT3-luciferase reporter, luminescence; host cell line lacks STAT1; 190,000 tested, 0.89% active; AID 862;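 active = inhibition above the mean inhibition across all screened compounds plus 3 SD, cut at about 44% in these data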;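 note: 0% = DMSO only wells and 100% = 100 µM nifuroxazide control wells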
APP 5'UTR act = APP 5'UTR luciferase reporter activation; SH-SY5Y APP 5'UTR luciferase reporter, luminescence; zero percent = DMSO vehicle wells; activation, % at 2 µM; 190,000 tested, 1% active; AID 1276;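 active = activation above a set limit, based on mean plus 3 SD of controls, cut at about 140% in these data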
STAT3 activator = activators of IL-6 induced STAT3 signaling; U3A cells, IL-6 STAT3-luciferase reporter, luminescence; 100% = signal with IL-6 EC80 alone; activation (% of control), % at 5.6 µM; 190,000 tested, 0.91% active; AID 871;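 active = activation above the screen-wide mean of compound activation plus 3 SD, cut at about 130% in these data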;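 note: 0% = background luminescence of wells with medium and substrate only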
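Material: STAT3-luciferase reporter U3A cells; Probe or stimulus: IL-6 (33 ng/mL); Incubation: compound pre-incubation 1 h before IL-6, then 6 h stimulation at 37 °C; Technique: luminescence from STAT3-driven luciferase reporter; Evaluation: % activation versus median of IL-6-stimulated wells; Controls: IL-6-only high control.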
STAT1 act = activators of IFN-gamma induced STAT1 signaling. NIH 3T3 STAT1-luciferase reporter, luminescence; 100% = IFN-gamma alone, no compound. activation (% of control), % at 5.5 µM. 200,000 tested, 2.6% active. AID 932;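 active = activation above the screen-wide mean activation plus 3 SD, cut at about 130% in these data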;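 note: raw ratio to IFN-gamma control signal so 100% means no change and 0% no light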
NF-kB neuron act = NF-kB expression increase, human neuronal cells | NF-kB reporter expression; stronger effect = higher value | fold change at 12.5 µM | 190,000 tested, 1.6% active; in the data active = fold change above about 3.3
STAT1 blocker = inhibitors of IFN-gamma induced STAT1 signaling; inhibition, % at 5.5 µM; NIH 3T3 STAT1-luciferase reporter, luminescence; 200,000 tested, 0.35% active;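 active = inhibition above a set limit, the mean inhibition across all tested compounds plus 3 SD, cut at about 34% in these data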;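 note: 0% = IFN-gamma with DMSO and 100% = IFN-gamma with 300 µM nifuroxazide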
* marks the source's active call; other numbers are inactive results; . = no result given. Only some compounds are listed: those with a hit (about 4.9% of all), similar ones and a draw of the others.

SMILES	STAT3 inh	APP 5'UTR act	STAT3 activator	STAT1 act	NF-kB neuron act	STAT1 blocker
Cc1ccc2c(c1)c1ncnc(N3CCC4(CC3)OCCO4)c1n2C	-34	46	135*	120	1.8	-22
Cc1ccnc(N(C(=O)c2cccs2)C(=O)c2cccs2)c1	5	68	99	128	2.3	-30
O=C(COc1ccccc1[N+](=O)[O-])N/N=C/c1cccc(OC(=O)c2ccc3c(c2)OCO3)c1	8	48	92	141*	2.5	-45
O=C(Nc1ccn(Cc2ccccc2)n1)c1ccc2c(c1)OCO2	1	43	108	123	1.8	-25
COc1ccc(OC)c(/C=N/N(C)c2ccccc2)c1	6	25	101	137*	2.4	-40
O=C(Nc1cc2nn(-c3ccccc3)nc2cc1Cl)c1ccco1	-43	25	145*	133*	1.7	-36
COc1cccc(CNc2cccc3cccnc23)c1O	-9	19	110	92	0.44	4
Cc1occc1C(=O)N/N=C/C=C/c1ccccc1	13	55	98	146*	2.6	-52
Cc1ccc(C)c2c1[nH]c1ccc([N+](=O)[O-])cc12	19	0	87	99	1.3	1
CC(C)(C)NC(=O)C(c1ccc(F)cc1)N(Cc1ccccc1Cl)C(=O)c1ccn[nH]1 (stereo not drawn)	6	-1	102	102	0.9	-2
COc1ccc(CCC(=O)Nc2sccc2C#N)cc1	14	130	92	130*	2.4	-30
c1ccc(NCC2OCc3ccccc3CO2)cc1	-3	58	100	136*	2.3	-40
CCN(c1ccccc1)c1ncnc2c1cnn2-c1ccccc1	-7	41	114	131*	1.3	-34
O=C(Nc1nc2ccc(SC(F)F)cc2s1)c1ccc(NS(=O)(=O)c2ccc(F)c(F)c2)cc1	-4	9	105	102	1.4	-2
CCN1CCN(c2ccc(S(=O)(=O)N3CCCC3)cn2)CC1	3	-10	99	105	1.1	-7
Oc1ccc(/C=N/Nc2nc(N3CCCC3)nc(N3CCCC3)n2)cc1O	4	7	100	132*	1.1	-36
O=C(COc1ncnc2scc(-c3ccccc3)c12)NCCN1C(=O)CSC1=O	7	19	97	95	0.99	5
COc1ccccc1/C=C(/CC(=O)NCc1ccc2c(c1)OCO2)c1nc2ccccc2s1	-31	9	126	90	1.1	11
O=C(/C=C/c1ccccc1Cl)Nc1ccc(Cl)cn1	11	111	94	118	.	-22
COc1cccc(C(=O)CSc2nnnn2C2CCCCC2)c1	0	5	100	105	1.6	-5
COc1ccc(OC)c(Nc2ncnc3c2cnn3-c2ccccc2)c1	12	14	93	107	1.7	-9
Cn1c(=N)n(CC(=O)c2ccc(Br)s2)c2ccccc21	-69	197*	167*	146*	3.1	-50
C/C(=N\NC(=O)c1nn(C)cc1Br)c1ccncc1	6	-2	94	113	1.3	-15
Cc1ccc(-c2csc(NC(=O)COC(=O)c3cccc(S(=O)(=O)N4CCOCC4)c3)n2)cc1	-4	86	104	131*	3.6*	-35
COc1cccc(NC(=S)N/N=C2\CC3CCC2(C)C3(C)C)c1 (stereo not drawn)	-4	60	105	129*	1.4	-32
SMILES	STAT3 inh	APP 5'UTR act	STAT3 activator	STAT1 act	NF-kB neuron act	STAT1 blocker
O=C(CN1CCc2ccccc21)NC(=O)NCc1ccco1	-41	3	135*	100	1.1	0
Cc1cc(N2CCC(C)CC2)nc2cccc(O)c12	13	39	96	102	4.5*	-2
CC1(C)CC(=O)C2=C(C1)N(c1ccc(F)cc1)C(=O)C2(NC(=O)c1ccccc1)C(F)(F)F (stereo not drawn)	-2	3	99	104	1.1	-2
CC(=O)c1c(C)nc(-c2ccccc2)nc1N	9	11	95	114	1.5	-18
CNc1nc(-c2ccc(Cl)cc2)cs1	7	83	100	132*	2.4	-33
CN(C)CCNC(=S)Nc1ccc(-c2nc3ccccc3[nH]2)cc1	21	163*	89	102	3.7*	-2
NC(N)=Nc1nc(-c2ccccc2)c2cc(F)ccc2n1	16	-25	90	89	2.6	12
